Source: ChEMBL document CHEMBL1125528, “Synthesis and pharmacological evaluation of enantiomerically pure 4-deoxy-4-fluoromuscarines” (J Med Chem, 1992)

Assays:
[1] = molecular target: Muscarinic acetylcholine receptor M3 (Cavia porcellus) (UniProt Q8VH26); assay: In vitro potency at muscarinic M3 receptors of guinea pig ileum.; assay type: functional, tissue-based
[2] = molecular target: Muscarinic acetylcholine receptor M3 (Cavia porcellus) (UniProt Q8VH26); assay: In vitro potency at muscarinic M3 receptors of guinea pig bladder relative to muscarine..; assay type: functional
[3] = molecular target: T1, Muscarinic acetylcholine receptor M2 (Homo sapiens) (UniProt P08172); assay: In vitro potency at muscarinic M2 receptors of guinea pig heart relative to muscarine.; assay type: functional; conditions: Cavia porcellus; target entry is the homologue from another species
T1 sequence (whole entry): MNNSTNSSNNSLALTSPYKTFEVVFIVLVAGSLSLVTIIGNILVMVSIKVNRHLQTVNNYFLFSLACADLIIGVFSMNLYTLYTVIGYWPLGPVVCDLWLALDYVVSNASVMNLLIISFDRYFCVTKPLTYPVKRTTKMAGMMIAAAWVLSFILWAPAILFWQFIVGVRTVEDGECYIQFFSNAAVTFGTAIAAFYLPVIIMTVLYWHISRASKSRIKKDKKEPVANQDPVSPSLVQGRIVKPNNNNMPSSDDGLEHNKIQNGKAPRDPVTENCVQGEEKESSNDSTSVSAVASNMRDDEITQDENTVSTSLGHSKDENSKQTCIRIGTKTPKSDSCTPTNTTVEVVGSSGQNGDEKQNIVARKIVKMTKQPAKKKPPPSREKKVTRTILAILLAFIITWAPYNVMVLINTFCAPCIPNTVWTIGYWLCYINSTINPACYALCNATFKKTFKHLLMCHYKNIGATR

[4] = molecular target: T1, Muscarinic acetylcholine receptor M2 (Homo sapiens); assay: In vitro potency at muscarinic M2 receptors of guinea pig heart(atria force).; assay type: functional; conditions: Cavia porcellus; target entry is the homologue from another species
[5] = molecular target: Muscarinic acetylcholine receptor M3 (Cavia porcellus) (UniProt Q8VH26); assay: In vitro potency at muscarinic M3 receptors of guinea pig bladder.; assay type: functional
Outline: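 Guinea pig bladder longitudinal strip (2 mm wide, urethra to apex) in ileum PSS at 37 °C with isometric recording; 30 min equilibration, then the ileum protocol.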

[6] = molecular target: Muscarinic acetylcholine receptor M3 (Cavia porcellus) (UniProt Q8VH26); assay: % receptor occupied at ED50 on guinea pig bladder
[7] = molecular target: Muscarinic acetylcholine receptor M3 (Cavia porcellus) (UniProt Q8VH26); assay: % receptor occupied at ED50 on guinea pig ileum; assay type: tissue-based
[8] = molecular target: Muscarinic acetylcholine receptor M3 (Cavia porcellus) (UniProt Q8VH26); assay: Affinity for muscarinic receptors in guinea pig ileum relative to muscarine.; assay type: tissue-based
[9] = molecular target: Muscarinic acetylcholine receptor M3 (Cavia porcellus) (UniProt Q8VH26); assay: Efficacy for muscarinic receptors in guinea pig ileum relative to muscarine.; assay type: functional, tissue-based
[10] = molecular target: T1, Muscarinic acetylcholine receptor M2 (Homo sapiens); assay: Dissociation constant at guinea pig heart(atria rate).; assay type: functional; conditions: Cavia porcellus; target entry is the homologue from another species
[11] = molecular target: T1, Muscarinic acetylcholine receptor M2 (Homo sapiens); assay: Potency at cardiac M2 receptors mediating bradycardia to decrease the heart rate in pithed rat; assay type: functional, tissue-based
Outline: (§1)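 Pithed rats, artificially respired at 60 cycles/min, 1 mL/100 g, with heparin 150 IU/kg iv, at about 37 °C. Heart rate came from the carotid pressure pulse after at least 30 min stabilisation. Agonists in 0.9% saline were given iv at 0.1 mL/100 g, one curve per preparation. ED50 was read graphically. Antagonists (pirenzepine 50 µg/kg, methoctramine 300 µg/kg iv) were given 20 min beforehand.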

[12] = molecular target: Muscarinic acetylcholine receptor M3 (Cavia porcellus) (UniProt Q8VH26); assay: Dissociation constant at muscarinic M3 receptors of guinea pig ileum.; assay type: tissue-based
[13] = molecular target: T1, Muscarinic acetylcholine receptor M2 (Homo sapiens); assay: Affinity for muscarinic receptors in guinea pig heart(atria rate) relative to muscarine.; conditions: Cavia porcellus; target entry is the homologue from another species
[14] = molecular target: T1, Muscarinic acetylcholine receptor M2 (Homo sapiens); assay: % receptor occupied at ED50 on guinea pig heart(atria force); conditions: Cavia porcellus; target entry is the homologue from another species
[15] = molecular target: T1, Muscarinic acetylcholine receptor M2 (Homo sapiens); assay: % receptor occupied at ED50 on guinea pig heart(atria rate); conditions: Cavia porcellus; target entry is the homologue from another species
[16] = molecular target: T2, Muscarinic acetylcholine receptor M1 (Homo sapiens) (UniProt P11229); assay: Potency at ganglionic M1 receptors mediating tachycardia to increase the heart rate in pithed rat; assay type: functional, tissue-based; outline: as §1
T2 sequence (whole entry): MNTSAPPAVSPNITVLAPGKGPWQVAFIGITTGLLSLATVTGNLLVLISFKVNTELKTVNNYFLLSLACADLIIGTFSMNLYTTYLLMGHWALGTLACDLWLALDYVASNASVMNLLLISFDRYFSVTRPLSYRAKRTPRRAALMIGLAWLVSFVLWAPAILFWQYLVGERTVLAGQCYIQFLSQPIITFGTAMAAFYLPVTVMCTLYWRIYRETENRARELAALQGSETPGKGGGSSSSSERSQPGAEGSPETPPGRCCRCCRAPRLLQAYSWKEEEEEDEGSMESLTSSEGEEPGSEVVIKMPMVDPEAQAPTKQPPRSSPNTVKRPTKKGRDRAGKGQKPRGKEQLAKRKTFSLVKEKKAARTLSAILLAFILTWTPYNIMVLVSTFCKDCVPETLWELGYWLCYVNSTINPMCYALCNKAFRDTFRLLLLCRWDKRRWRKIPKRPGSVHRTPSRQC

[17] = molecular target: T1, Muscarinic acetylcholine receptor M2 (Homo sapiens); assay: In vitro potency at muscarinic M2 receptors of guinea pig heart(atria rate).; assay type: functional; conditions: Cavia porcellus; target entry is the homologue from another species
[18] = molecular target: T1, Muscarinic acetylcholine receptor M2 (Homo sapiens); assay: Dissociation constant at guinea pig heart(atria force).; assay type: functional; conditions: Cavia porcellus; target entry is the homologue from another species
[19] = molecular target: T1, Muscarinic acetylcholine receptor M2 (Homo sapiens); assay: Affinity for muscarinic receptors in guinea pig heart(atria force) relative to muscarine.; conditions: Cavia porcellus; target entry is the homologue from another species
[20] = molecular target: T1, Muscarinic acetylcholine receptor M2 (Homo sapiens); assay: Efficacy for muscarinic receptors in guinea pig heart(atria force relative to muscarine.; assay type: functional; conditions: Cavia porcellus; target entry is the homologue from another species
[21] = molecular target: Muscarinic acetylcholine receptor M3 (Cavia porcellus) (UniProt Q8VH26); assay: Dissociation constant at muscarinic M3 receptors of guinea pig bladder.
[22] = molecular target: Muscarinic acetylcholine receptor M3 (Cavia porcellus) (UniProt Q8VH26); assay: In vitro potency at muscarinic M3 receptors of guinea pig ileum relative to muscarine..; assay type: functional, tissue-based
[23] = molecular target: Muscarinic acetylcholine receptor M3 (Cavia porcellus) (UniProt Q8VH26); assay: Affinity for muscarinic receptors in guinea pig bladder relative to muscarine.
[24] = molecular target: T1, Muscarinic acetylcholine receptor M2 (Homo sapiens); assay: Efficacy for muscarinic receptors in guinea pig heart(atria rate) relative to muscarine.; assay type: functional; conditions: Cavia porcellus; target entry is the homologue from another species
[25] = molecular target: Muscarinic acetylcholine receptor M3 (Cavia porcellus) (UniProt Q8VH26); assay: Efficacy for muscarinic receptors in guinea pig bladder relative to muscarine.; assay type: functional
[26] = molecular target: Muscarinic acetylcholine receptor M3 (Cavia porcellus) (UniProt Q8VH26); assay: % muscarinic acetylcholine receptor M3 occupied at ED50 on guinea pig bladder
[27] = molecular target: Muscarinic acetylcholine receptor M3 (Cavia porcellus) (UniProt Q8VH26); assay: % muscarinic acetylcholine receptor M3 occupied at ED50 on guinea pig ileum; assay type: tissue-based
[28] = molecular target: Muscarinic acetylcholine receptor M3 (Cavia porcellus) (UniProt Q8VH26); conditions: Ileum
[29] = molecular target: Muscarinic acetylcholine receptor M3 (Cavia porcellus) (UniProt Q8VH26); conditions: Ileum; remark: listed apart in the source
[30] = molecular target: Muscarinic acetylcholine receptor M3 (Cavia porcellus) (UniProt Q8VH26); conditions: Ileum; remark: listed apart in the source

Chain of Muscarinic acetylcholine receptor M3 (Cavia porcellus) (Q8VH26 1-587): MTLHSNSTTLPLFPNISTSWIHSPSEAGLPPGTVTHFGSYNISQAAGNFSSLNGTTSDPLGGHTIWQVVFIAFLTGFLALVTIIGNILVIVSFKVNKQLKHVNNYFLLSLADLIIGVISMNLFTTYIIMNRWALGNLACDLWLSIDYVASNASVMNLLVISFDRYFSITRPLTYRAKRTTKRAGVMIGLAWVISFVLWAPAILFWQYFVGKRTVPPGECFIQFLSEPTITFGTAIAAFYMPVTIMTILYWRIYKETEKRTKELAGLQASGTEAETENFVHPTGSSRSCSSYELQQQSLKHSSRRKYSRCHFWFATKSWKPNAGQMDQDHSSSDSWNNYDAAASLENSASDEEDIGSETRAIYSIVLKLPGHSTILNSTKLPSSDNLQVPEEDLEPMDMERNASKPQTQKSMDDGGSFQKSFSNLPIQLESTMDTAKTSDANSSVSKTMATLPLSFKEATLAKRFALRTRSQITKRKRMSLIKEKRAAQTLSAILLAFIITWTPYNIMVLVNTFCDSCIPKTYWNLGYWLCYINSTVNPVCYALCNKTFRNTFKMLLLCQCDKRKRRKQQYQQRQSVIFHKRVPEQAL

Q: How did the -Log ED50 [1] turn out when `C[C@@H]1O[C@@H](C[N+](C)(C)C)C[C@@H]1F` was run?
A: The -Log ED50 was 4.64.

Q: And the Intrinsic activity [2]?
A: Its Intrinsic activity is 0.52.

Q: And the Intrinsic activity [3]?
A: The Intrinsic activity was 0.72.

Q: And the -Log ED50 [4]?
A: Its -Log ED50 is 4.07.

Q: What about the -Log ED50 [5] of the same compound?
A: Its -Log ED50 is 3.92.

Q: Which results are given for `C[C@@H]1O[C@@H](C[N+](C)(C)C)C[C@H]1F`?
A: -Log ED50 [1]: 5.93; Intrinsic activity [2]: 0.74; Intrinsic activity [3]: 0.97; -Log ED50 [4]: 5.59; -Log ED50 [5]: 4.45

Q: With `C[C@@H]1O[C@H](C[N+](C)(C)C)C[C@H]1F` as the compound, how does the PD2 [1] read?
A: The PD2 was 7.36.

Q: And the Intrinsic activity [2]?
A: Its Intrinsic activity is 0.88.

Q: And the Receptor occupied [6]?
A: Its Receptor occupied is 5.11%.

Q: And the Receptor occupied [7]?
A: The Receptor occupied was 2.24%.

Q: And the Relative affinity [8]?
A: The Relative affinity was 0.59.

Q: What about the Relative efficacy [9] of the same compound?
A: The Relative efficacy was 2.96.

Q: What about the -Log KD [10] of the same compound?
A: Its -Log KD is 5.77.

Q: And the ED50 [11]?
A: Its ED50 is 0.0235 mg/kg.

Q: What about the -Log KD [12] of the same compound?
A: Its -Log KD is 5.72.

Q: What about the Intrinsic activity [3] of the same compound?
A: Its Intrinsic activity is 0.98.

Q: What about the Relative affinity [13] of the same compound?
A: The Relative affinity was 14.5.

Q: And the Receptor occupied [14]?
A: Its Receptor occupied is 0.86%.

Q: And the Receptor occupied [15]?
A: Its Receptor occupied is 7.36%.

Q: What about the ED50 [16] of the same compound?
A: The ED50 was 0.0045 mg/kg.

Q: What about the -Log ED50 [17] of the same compound?
A: The -Log ED50 was 6.87.

Q: And the -Log KD [18]?
A: Its -Log KD is 4.67.

Q: And the Relative affinity [19]?
A: Its Relative affinity is 0.93.

Q: What about the Relative efficacy [20] of the same compound?
A: Its Relative efficacy is 1.17.

Q: And the -Log KD [21]?
A: Its -Log KD is 4.39.

Q: And the Intrinsic activity [22]?
A: The Intrinsic activity was 0.95.

Q: What about the Relative affinity [23] of the same compound?
A: Its Relative affinity is 0.59.

Q: What about the PD2 [4] of the same compound?
A: The PD2 was 6.73.

Q: And the PD2 [5]?
A: The PD2 was 5.66.

Q: What about the Relative efficacy [24] of the same compound?
A: The Relative efficacy was 0.21.

Q: And the Relative efficacy [25]?
A: Its Relative efficacy is 1.54.

Q: `C[C@@H]1O[C@H](C[N+](C)(C)C)C[C@H]1O` (racemic) was tested. Which Receptor occupied [26] did it give?
A: The Receptor occupied was 7.85%.

Q: What about the Receptor occupied [27] of the same compound?
A: The Receptor occupied was 6.62%.

Q: And the PD2 [28]?
A: The PD2 was 7.1.

Q: What about the -Log KD [29] of the same compound?
A: Its -Log KD is 5.95.

Q: And the PD2 [30]?
A: Its PD2 is 5.69.

Q: How did the -Log ED50 [1] turn out when `C[C@@H]1O[C@H](C[N+](C)(C)C)C[C@@H]1F` was run?
A: The -Log ED50 was 5.02.

Q: And the Intrinsic activity [2]?
A: Its Intrinsic activity is 0.76.

Q: And the Intrinsic activity [3]?
A: Its Intrinsic activity is 0.76.

Q: What about the -Log ED50 [4] of the same compound?
A: Its -Log ED50 is 4.43.

Q: And the -Log ED50 [5]?
A: Its -Log ED50 is 3.74.
